Assay outcomes: PubChem BioAssay, several laboratories
In the library only some 0.79% were active in any assay of this set; here they are far more common.
PKA-R1A act: activates the PKA-R1A holoenzyme complex; PKA-R1A dissociation, Cy5-IP20 fluorescence polarization; scaled: DMSO 0%, 113 µM cGMP 100%; P00514+P68181; 0.083% of 340,000 active; activation, % at 11.4 µM;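 active = percent activation above the mean of all tested compounds plus 3 SD, cut at about 19% in these data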;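 also: higher means more PKAc released from R1A so a rise in polarization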
UCH37 DUB inh: human UCH37 deubiquitinating enzyme inhibition | inhibition, % (no concentration beside the values) | purified proteasome/UCH37, Ub-AMC cleavage fluorescence | 0.33% of 330,000 active | Q9Y5K5;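 active = mean inhibition over replicate wells above about 20%, limit read from the data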;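 also: 0% = compound-free wells with enzyme and 100% = wells lacking proteasome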
Target sequence (Q9Y5K5 whole entry, looked up): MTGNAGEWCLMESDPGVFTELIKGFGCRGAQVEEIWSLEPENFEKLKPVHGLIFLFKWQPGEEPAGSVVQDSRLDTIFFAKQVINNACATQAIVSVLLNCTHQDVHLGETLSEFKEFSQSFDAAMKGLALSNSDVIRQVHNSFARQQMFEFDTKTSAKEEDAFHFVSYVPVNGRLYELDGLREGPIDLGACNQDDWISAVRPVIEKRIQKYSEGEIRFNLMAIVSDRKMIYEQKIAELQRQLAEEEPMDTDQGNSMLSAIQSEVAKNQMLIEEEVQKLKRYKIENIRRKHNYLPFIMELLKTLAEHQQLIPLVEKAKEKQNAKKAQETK
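Assay system: Proteasome-bound UCH37. Buffer or medium: pH 7.4 Tris-HCl (50 mM) with ovalbumin, ATP-MgCl2, DTT. Incubation: 30 min preincubation with enzyme, 25 min cleavage at room temperature. Measured by: fluorescence, ex 355 nm, em 460 nm. Read-out basis: percent inhibition. Control set: wells without proteasome as full block, compound-free enzyme plus substrate as uninhibited.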
PKA-R2B act: activators of human PKA-R2B complex; 0.079% of 340,000 active; P22694+P31323; activation, % at 11.4 µM; PKA-R2B holoenzyme dissociation, Cy5-IP20 fluorescence polarization; R2B truncated from residue 108, S112A mutant; 0% DMSO only, 100% 113 µM cGMP;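 active = activation above a cutoff set at the mean over all compounds plus 3 SD, cut at about 18% in these data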;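 also: higher means more holoenzyme dissociation and a rise in polarization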
Rin1 Abl inh: blocks binding of human Rin1 to Abl; P00519+Q13671; TR-FRET Rin1/Abl binding, biochemical; inhibition, % at 7.35 µM; 0.4% of 360,000 active; AID 588664; in the data active = inhibition above about 5%, passing the limit was not always enough
R2B FP artifact: FP assay interference, PKA-R2B counter-screen; shares compounds with PKA-R2B act; FP artifact counterscreen, fluorescence polarization; activation, % at 11.4 µM; 6% of 270 active; AID 504796; in the data active = activation above about 20%;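 also: Cy5 labelled IP20 peptide probe with compound but no PKA protein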
PKA-R2B confirm: confirmation of human PKA-R2B complex activators; shares compounds with PKA-R2B act; fluorescence polarization, activation; AID 504797; activation, % at 11.4 µM; 9% of 270 active; in the data active = activation above about 19%
* marks the source's active call; other numbers are inactive results; i = inactive; . = no result given; + = active, no number.

SMILES	PKA-R1A act	UCH37 DUB inh	PKA-R2B act	Rin1 Abl inh	R2B FP artifact	PKA-R2B confirm
C[C@@]12CCC=C[C@H]1[C@H](c1ccccc1Br)N(Cc1ccccc1)C2=O	2.3	4.7	11.1	0.0	-2.7	-2.7
COc1ccc(CN2CCN(Cc3ccc4ccccc4c3)CC2)cc1OC	-8.6	0.6	23.5*	0.9	-1.9	-5.0
COc1ccc(-n2sc3ccc(F)cc3c2=O)cc1	-4.3	3.9	-0.5	0.7	.	.
COC(=O)c1ccc(N2CCN(S(=O)(=O)c3c(C)cc(C)cc3C)CC2)c([N+](=O)[O-])c1	-14.0	-0.8	18.5*	-3.5	-5.1	-4.7
CC1CCN(C(=O)c2ccc(-c3ccccc3Cl)o2)CC1	-0.9	1.4	-22.8	4.0	.	.
COc1ccc(OC)c(C(=O)c2coc3ccc(OC(C)=O)cc23)c1	2.8	1.7	21.3*	8.4	2.6	0.0
CC(Sc1nnc(-c2cccnc2)n1N)C(=O)N1CCOCC1 (stereo not given)	1.3	1.5	-5.9	-1.8	.	.
O=C(NC1CCCCC1)c1cc(S(=O)(=O)N2CCN(c3ccccc3)CC2)ccc1Cl	-6.5	0.4	20.0*	-0.5	1.8	-2.5
CCOC(=O)N1CCN(c2c(Nc3cc(C)[nH]n3)c(=O)c2=O)CC1	6.0	6.1	5.7	2.0	.	.
O=C1CC(c2ccc3c(c2)OCO3)c2cc3c(cc2N1)OCO3 (stereo not given)	8.3	0.5	-2.4	0.7	.	.
COc1ccc(OC)c(-c2cc(-c3cccnc3)nc(N)c2C#N)c1	0.2	.	19.1*	-3.0	-0.3	0.8
O=S(=O)(NC1CCCC1)c1ccc(S(=O)(=O)N(Cc2cccs2)CC2CCCO2)cc1 (stereo not given)	4.7	1.7	19.5*	5.3	0.2	0.6
COC(=O)c1c[nH]n2c(=O)cc(CCl)nc12	5.7	-2.2	20.1*	-1.1	-0.4	0.9
COC(=O)c1cccc(NC(=O)c2ccccc2)c1	-13.5	3.8	-1.0	-1.9	.	.
CC(=O)N(C)C1=C(O)c2ccccc2C(=O)C1=O	-5.2	8.6	1.2	2.1	.	.
O=C(COC(=O)CCCOc1ccc(Cl)cc1Cl)Nc1cccc(Cl)c1	3.8	3.7	-4.1	-3.6	.	.
Cc1ccccc1-c1nc(Cc2ccc(Cl)cc2)no1	-2.1	1.4	19.3*	-0.6	-1.9	-0.9
Cc1ccc(C(=O)N2CC(C(=O)O)C2)cc1	.	4.2	.	-4.4	.	.
CCCCCCCCCCCCCCCC[N+](C)(C)CCN(Cc1ccc(OC)cc1)c1ncccn1	-4.2	26.5*	30.0*	-1.8	-1.4	35.6*
O=C(Cc1ccc(Cl)cc1Cl)NC1CCCCCC1	10.1	1.7	22.6*	1.1	-4.3	-1.0
COc1ccc(CNC(=O)/C=C/C(=O)O)cc1	2.2	-0.8	4.7	-4.0	.	.
CCn1c(SCc2nc3scc(-c4ccccc4)c3c(=O)[nH]2)nnc1-c1ccc(Cl)cc1	-2.0	0.1	19.7*	-1.1	-2.3	-2.5
Oc1ccccc1/C=N/Nc1ncc(Br)cn1	-3.8	.	25.6*	-1.7	3.3	1.7
COC(=O)c1cn(CCOc2ccccc2F)c2ccccc12	-5.8	3.3	2.3	3.6	.	.
COCCN(C(=O)COC(=O)C1COc2ccccc2O1)c1c(N)n(Cc2ccccc2)c(=O)[nH]c1=O (stereo not given)	-4.0	-0.2	1.9	-1.0	.	.
SMILES	PKA-R1A act	UCH37 DUB inh	PKA-R2B act	Rin1 Abl inh	R2B FP artifact	PKA-R2B confirm
CN(CCOc1ccccc1)CC(=O)Nc1ccc(Cl)cc1[N+](=O)[O-]	-2.2	0.8	20.7*	4.0	-1.9	-2.9
O=C(CSc1nc2nc3c(cc2c(=O)n1-c1ccccc1)CCCC3)Nc1cccc2ccccc12	0.2	-1.3	19.2*	2.0	1.6	3.3
O=C(c1cccc(-c2ccc(O)cc2)c1)N1CCOCC1	1.6	5.5	-3.5	0.2	.	.
COc1cccc(N2CC(C(=O)Nc3nnc(SCC(=O)Nc4ccc(NC(C)=O)cc4)s3)CC2=O)c1 (stereo not given)	2.4	-0.3	-4.4	0.3	.	.
Cc1ccc(/C=C(\C#N)C(=O)NCC2CCCO2)o1 (stereo not given)	-6.2	13.2	12.4	-2.3	.	.
CCOC(=O)C1Nc2ccc(Br)cc2C2C=CCC12 (stereo not given)	-8.8	2.8	-6.0	2.9	.	.
O=C(CCc1nc2ccccc2c(=O)[nH]1)N1CCN(S(=O)(=O)c2ccccc2Br)CC1	-1.0	5.9	-1.9	3.1	.	.
Cc1ccc(C)n1-c1cc([N+](=O)[O-])ccc1-n1ccnc1	.	6.7	.	0.9	.	.
Cc1nnc(N2CCCC(C(=O)Nc3cc(F)ccc3F)C2)c2nn(-c3ccccc3)c(C)c12 (stereo not given)	4.7	-31.3	-10.8	-4.1	.	.
CN(C)c1ccc(NC(=O)Nc2ccc3c(c2)c(=O)n(C)n3Cc2ccccc2)cc1	.	.	.	-0.3	.	.
CN1C2CCC1CC(NC(=O)c1cc(S(=O)(=O)N(C)C)c(Cl)cc1Cl)C2 (stereo not given)	4.8	0.2	19.0*	-3.8	1.9	0.9
CCN(CC)S(=O)(=O)c1ccc(C(=O)NCc2ccc3c(c2)OCO3)cc1	-1.4	0.7	-9.9	1.3	.	.
CCC(=O)Nc1sc2c(c1C(N)=O)CCC2	4.0	-2.6	22.1*	-0.7	1.4	0.1
CCCc1cc(NC(=O)CCl)n(-c2ccccc2)n1	-0.2	4.6	19.7*	-1.6	-0.2	-3.4
Cc1cc(C(=O)c2ccccc2)c(NC(=O)CN2CCOCC2)s1	-15.0	0.9	18.5*	1.2	0.3	-0.4
CCc1nnc(NC(=O)CSc2nnc(C)n2-c2ccc(C)cc2)s1	-0.6	-0.3	18.8*	1.4	4.2	1.4
CCOc1ccc(OCc2cccc(C(=O)O)c2)cc1	-10.7	3.4	20.2*	1.5	3.1	2.2
CCOC(=O)C1(CC)CC(CSc2nc3ccccc3[nH]2)OC1=O (stereo not given)	6.1	5.3	7.0	-0.3	.	.
Cc1ccccc1-n1c(SCC(=O)N/N=C/C=C/c2ccccc2[N+](=O)[O-])nc2ccccc2c1=O	-5.5	.	20.7*	0.7	-1.4	-4.7
Cc1ccccc1N1CCN(S(=O)(=O)C[C@]23CCC(CC2NC(=O)[C@@H](N)CCS(C)(=O)=O)C3(C)C)CC1 (stereo not given in full)	10.1	-0.8	18.7*	1.9	2.0	-2.4
Cc1cccc(/C=N/NC(=O)c2cc(Br)ccc2OCc2ccccc2)n1	0.9	.	19.2*	0.1	8.0	2.0
Cc1cc2cc(CNC(=O)Nc3ccccc3)ccc2[nH]1	-10.9	4.0	-0.2	6.8	.	.
COc1cc(/C=C2\SC(=S)N(NC(=O)c3ccccc3O)C2=O)ccc1O	14.2	10.7	6.5	-2.0	.	.
CC(C)C(c1nnnn1C1CCCC1)N1c2ccccc2CC1C (stereo not given)	-10.7	1.5	-6.2	-1.5	.	.
